From ChEMBL document CHEMBL4052702 (Bioorg Med Chem Lett, 2017) come the findings set out here.

A short description of experiment [1]: Inhibition of HDAC in human HeLa-S3 cells lysates pre-incubated for 15 mins before HDAC-Glo I/II substrate addition and measured after 30 mins post substrate addition. The experiment is classed as cell-based.
The species named for experiment [2] is Homo sapiens. In words: Inhibition of HDAC in human HeLa-S3 cells lysates assessed as remaining enzyme activity at 8 x 10^-6 M pre-incubated for 15 mins before HDAC-Glo I/II substrate addition and measured after 30 mins post substrate addition. The experiment is classed as cell-free.
The species entered for experiment [3] is Homo sapiens. In words: Inhibition of HDAC in human HeLa-S3 cells lysates assessed as remaining enzyme activity at 4 x 10^-6 M pre-incubated for 15 mins before HDAC-Glo I/II substrate addition and measured after 30 mins post substrate addition. The experiment is classed as cell-free.
Experiment [4] is filed under the species Homo sapiens. In words: Inhibition of HDAC in human HeLa-S3 cells lysates assessed as remaining enzyme activity at 2 x 10^-6 M pre-incubated for 15 mins before HDAC-Glo I/II substrate addition and measured after 30 mins post substrate addition. The experiment is classed as cell-free.
For experiment [5], the species on record is Homo sapiens. The experiment in a line: Inhibition of HDAC in human HeLa-S3 cells lysates assessed as remaining enzyme activity at 1 x 10^-6 M pre-incubated for 15 mins before HDAC-Glo I/II substrate addition and measured after 30 mins post substrate addition. In kind it is cell-free.
For experiment [6], the species on record is Homo sapiens. In words: Inhibition of HDAC in human HeLa-S3 cells lysates assessed as remaining enzyme activity at 5 x 10^-7 M pre-incubated for 15 mins before HDAC-Glo I/II substrate addition and measured after 30 mins post substrate addition. The experiment is classed as cell-free.
The target in experiment [7] is T1, Histone deacetylase 1 (Homo sapiens, UniProt Q13547). In words: Inhibition of HDAC1 (unknown origin) assessed as remaining enzyme activity at 0.125 uM by ELISA-based assay. Put shortly:
(§1)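 Isoform screen by ELISA-based HDAC activity assay against HDAC1, HDAC2, HDAC3 and HDAC6. Each analog was tested at one final concentration: 0.025, 0.125, 0.25 or 1.25 µM. Read-out is percent deacetylase activity remaining, given as the mean with standard error of at least two independent trials.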
In general terms: In an ELISA, binding on a coated surface is turned into a signal by an enzyme label.

The target in experiment [8] is T2, Histone deacetylase 2 (Homo sapiens, UniProt Q92769). In words: Inhibition of HDAC2 (unknown origin) assessed as remaining enzyme activity at 0.125 uM by ELISA-based assay. In outline:
as §1

Experiment [9] deals with T3, Histone deacetylase 3 (Homo sapiens, UniProt O15379). In words: Inhibition of HDAC3 (unknown origin) assessed as remaining enzyme activity at 0.125 uM by ELISA-based assay. Put shortly:
as §1

Experiment [10] addresses T4, Protein deacetylase HDAC6 (Homo sapiens) (UniProt Q9UBN7).
T4 sequence (whole entry): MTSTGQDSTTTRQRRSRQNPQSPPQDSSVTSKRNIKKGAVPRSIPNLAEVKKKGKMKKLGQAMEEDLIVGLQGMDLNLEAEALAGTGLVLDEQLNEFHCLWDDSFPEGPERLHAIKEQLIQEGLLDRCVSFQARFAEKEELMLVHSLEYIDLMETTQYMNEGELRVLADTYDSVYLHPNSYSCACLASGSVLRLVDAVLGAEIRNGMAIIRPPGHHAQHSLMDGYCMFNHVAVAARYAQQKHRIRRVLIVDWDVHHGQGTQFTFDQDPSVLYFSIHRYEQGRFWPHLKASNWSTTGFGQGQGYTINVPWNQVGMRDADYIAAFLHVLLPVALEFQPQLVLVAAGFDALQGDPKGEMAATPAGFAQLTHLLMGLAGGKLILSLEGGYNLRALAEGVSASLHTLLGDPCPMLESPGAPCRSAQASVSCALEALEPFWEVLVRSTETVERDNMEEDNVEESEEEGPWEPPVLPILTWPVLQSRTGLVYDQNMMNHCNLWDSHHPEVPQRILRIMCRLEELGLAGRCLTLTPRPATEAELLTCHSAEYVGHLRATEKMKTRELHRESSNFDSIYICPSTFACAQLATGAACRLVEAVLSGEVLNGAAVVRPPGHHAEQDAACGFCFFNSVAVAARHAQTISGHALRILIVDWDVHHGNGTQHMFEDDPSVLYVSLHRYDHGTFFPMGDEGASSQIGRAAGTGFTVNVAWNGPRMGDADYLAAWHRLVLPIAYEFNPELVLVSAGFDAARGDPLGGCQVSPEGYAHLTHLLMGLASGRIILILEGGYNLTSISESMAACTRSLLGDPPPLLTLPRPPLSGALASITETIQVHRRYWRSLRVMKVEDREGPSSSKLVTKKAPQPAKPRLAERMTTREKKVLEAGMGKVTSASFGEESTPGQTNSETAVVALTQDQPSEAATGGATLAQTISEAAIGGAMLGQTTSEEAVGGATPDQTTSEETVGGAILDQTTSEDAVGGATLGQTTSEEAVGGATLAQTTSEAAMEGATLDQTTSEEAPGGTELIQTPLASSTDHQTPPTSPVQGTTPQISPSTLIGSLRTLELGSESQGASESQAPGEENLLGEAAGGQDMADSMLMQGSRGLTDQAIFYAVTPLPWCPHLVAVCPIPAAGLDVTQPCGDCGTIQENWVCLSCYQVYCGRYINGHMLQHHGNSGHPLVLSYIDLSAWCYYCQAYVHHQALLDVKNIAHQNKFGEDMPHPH
In words: Inhibition of HDAC6 (unknown origin) assessed as remaining enzyme activity at 0.125 uM by ELISA-based assay. In outline: as §1

The species named for experiment [11] is Homo sapiens. The experiment in a line: Inhibition of HDAC in human HeLa-S3 cells lysates assessed as remaining enzyme activity at 3.13 x 10^-8 M pre-incubated for 15 mins before HDAC-Glo I/II substrate addition and measured after 30 mins post substrate addition. In kind it is cell-free.
The species entered for experiment [12] is Homo sapiens. The experiment in a line: Inhibition of HDAC in human HeLa-S3 cells lysates assessed as remaining enzyme activity at 2.5 x 10^-7 M pre-incubated for 15 mins before HDAC-Glo I/II substrate addition and measured after 30 mins post substrate addition. The experiment is classed as cell-free.
For experiment [13], the species on record is Homo sapiens. In words: Inhibition of HDAC in human HeLa-S3 cells lysates assessed as remaining enzyme activity at 1.25 x 10^-7 M pre-incubated for 15 mins before HDAC-Glo I/II substrate addition and measured after 30 mins post substrate addition. The experiment is classed as cell-free.
Experiment [14] is filed under the species Homo sapiens. The experiment in a line: Inhibition of HDAC in human HeLa-S3 cells lysates assessed as remaining enzyme activity at 6.25 x 10^-8 M pre-incubated for 15 mins before HDAC-Glo I/II substrate addition and measured after 30 mins post substrate addition. In kind it is cell-free.
The target of experiment [15] is T1, Histone deacetylase 1. The experiment in a line: Inhibition of HDAC1 (unknown origin) assessed as remaining enzyme activity at 0.025 uM by ELISA-based assay. Put shortly:
as §1

The target in experiment [16] is T2, Histone deacetylase 2. In words: Inhibition of HDAC2 (unknown origin) assessed as remaining enzyme activity at 0.025 uM by ELISA-based assay. In outline:
as §1

The target in experiment [17] is T3, Histone deacetylase 3. The experiment in a line: Inhibition of HDAC3 (unknown origin) assessed as remaining enzyme activity at 0.025 uM by ELISA-based assay. In outline: as §1
Experiment [18] has as its target T4, Protein deacetylase HDAC6 (Homo sapiens). The experiment in a line: Inhibition of HDAC6 (unknown origin) assessed as remaining enzyme activity at 0.025 uM by ELISA-based assay. Put shortly:
as §1

pIC50: −log10 of the molar value.

T2 sequence (Q92769 whole entry): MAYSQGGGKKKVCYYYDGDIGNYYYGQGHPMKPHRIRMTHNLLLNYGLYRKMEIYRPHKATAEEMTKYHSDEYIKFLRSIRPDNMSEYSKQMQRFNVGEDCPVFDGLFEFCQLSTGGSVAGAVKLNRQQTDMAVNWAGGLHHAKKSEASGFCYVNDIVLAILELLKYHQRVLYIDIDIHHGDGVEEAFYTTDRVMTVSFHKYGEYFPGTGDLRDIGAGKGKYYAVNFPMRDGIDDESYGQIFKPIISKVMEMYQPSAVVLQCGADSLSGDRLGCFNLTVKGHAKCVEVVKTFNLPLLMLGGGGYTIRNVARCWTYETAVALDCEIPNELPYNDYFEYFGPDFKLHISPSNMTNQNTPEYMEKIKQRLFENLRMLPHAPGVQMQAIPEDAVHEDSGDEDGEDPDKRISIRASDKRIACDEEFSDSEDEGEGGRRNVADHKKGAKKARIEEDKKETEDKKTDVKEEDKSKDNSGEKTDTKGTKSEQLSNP
T3 sequence (O15379 whole entry): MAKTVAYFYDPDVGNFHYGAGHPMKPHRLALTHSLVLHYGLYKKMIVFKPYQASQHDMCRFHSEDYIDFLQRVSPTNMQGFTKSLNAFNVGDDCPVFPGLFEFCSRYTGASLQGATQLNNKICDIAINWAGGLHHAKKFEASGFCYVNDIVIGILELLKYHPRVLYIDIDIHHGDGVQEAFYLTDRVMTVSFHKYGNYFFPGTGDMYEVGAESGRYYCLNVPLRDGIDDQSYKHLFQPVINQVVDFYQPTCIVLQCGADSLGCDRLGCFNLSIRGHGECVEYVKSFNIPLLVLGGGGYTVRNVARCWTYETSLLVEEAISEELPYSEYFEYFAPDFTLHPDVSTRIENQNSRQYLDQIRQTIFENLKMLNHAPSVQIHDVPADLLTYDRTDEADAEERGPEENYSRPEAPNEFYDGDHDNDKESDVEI
T1 sequence (Q13547 whole entry, canonical isoform): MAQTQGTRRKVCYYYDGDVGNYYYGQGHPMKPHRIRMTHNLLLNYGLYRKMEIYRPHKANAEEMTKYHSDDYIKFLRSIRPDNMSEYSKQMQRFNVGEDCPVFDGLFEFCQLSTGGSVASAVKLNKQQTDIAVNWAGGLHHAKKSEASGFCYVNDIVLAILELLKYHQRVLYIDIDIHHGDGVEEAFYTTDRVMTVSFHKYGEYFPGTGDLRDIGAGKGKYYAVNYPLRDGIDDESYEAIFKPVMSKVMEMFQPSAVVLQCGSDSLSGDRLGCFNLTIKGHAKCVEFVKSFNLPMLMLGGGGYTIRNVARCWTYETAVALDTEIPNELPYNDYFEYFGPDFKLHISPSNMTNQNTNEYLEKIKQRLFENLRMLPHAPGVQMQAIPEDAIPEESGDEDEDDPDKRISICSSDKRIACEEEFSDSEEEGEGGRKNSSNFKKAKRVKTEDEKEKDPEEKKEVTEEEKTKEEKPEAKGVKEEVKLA

Consider `O=C(CCCC(CCC(=O)Nc1ccccc1)c1ccccc1)NO` (centres undefined), for which the pIC50 (in general, the IC50 on a negative log10 scale, so that one unit is a factor of ten) in [1] is 5.66. Further, the Activity was found to be 15% in the experiment listed under Homo sapiens [2]; 31% in the experiment listed under Homo sapiens [3]; 53% in the experiment filed under Homo sapiens [4]; 74% in the experiment filed under Homo sapiens [5]; 94% in the experiment filed under Homo sapiens [6]; 83% at Histone deacetylase 1 [7]. Further, the results for the Activity (at Histone deacetylase 2 [8]; on Histone deacetylase 3 [9]; in experiment [10]) were 85%, 86% and 63%, respectively.

`CC(CCCC(=O)NO)CCC(=O)Nc1ccccc1` (centres undefined): the Activity in the experiment filed under Homo sapiens [11] came to 85%; in the experiment filed under Homo sapiens [6], 14%; in the experiment filed under Homo sapiens [12], 15%; in the experiment filed under Homo sapiens [13], 44%; in the experiment filed under Homo sapiens [14], 68%; at Histone deacetylase 1 [15], 67%. For the same compound, the Activity is 81% at Histone deacetylase 2 [16], 80% at Histone deacetylase 3 [17] and 63% in [18].
